Experiments:
Plasmodium falciparum [1] = assay: Antimalarial activity against Plasmodium falciparum 3D7 after 72 hrs by SYBR green fluorescence assay; type: functional, organism-based; conditions: 3D7, 72 h
How it was run: (§1)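 P. falciparum grown in O+ erythrocytes, screened in medium without human serum plus 0.5% Albumax II. Twelve-point half-log dilutions up to 10 μM final. 0.3% parasitemia, 2.5% hematocrit; 72 h at 37 °C under low-oxygen gas. Lysis buffer with SYBR Green added, 24 h at 25 °C, fluorescence read at 485/530 nm.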

Plasmodium falciparum [2] = assay: Antimalarial activity against Plasmodium falciparum W2 after 72 hrs by SYBR green fluorescence assay; type: functional, organism-based; conditions: W2, 72 h; how it was run: as §1
[3] = Permeability of the compound by PAMPA; type: ADME
How it was run: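 PAMPA in 96-well filter plates. Permeated compound quantified by UV absorbance at 260–290 nm. Reported as percentage absorbed.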

[4] = Apparent permeability across apical to basolateral side in human Caco2 cells by LC/MS analysis; type: ADME, cell-based; conditions: Caco-2
How it was run: (§2)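 Caco-2 monolayers in 96-well format. Compound measured in apical and basolateral chambers by LC/MS, giving Papp in the A–B and B–A directions. Values reported in cm/s × 10⁶.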

[5] = Apparent permeability across basolateral to apical side in human Caco2 cells by LC/MS analysis; type: ADME, cell-based; conditions: Caco-2; how it was run: as §2
[6] = Metabolic stability in mouse liver microsomes assessed as hepatic extraction ratio by LC/MS/MS analysis; type: ADME, Microsome
How it was run: (§3)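 Liver microsomes (human, mouse, rat). Compound depletion followed by LC/MS/MS. Loss of parent used to derive in vitro half-life and hepatic extraction ratio.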

[7] = Metabolic stability in mouse liver microsomes assessed as hepatic extraction ratio by LC/MS/MS analysis in presence of CYP; type: ADME, Microsome; how it was run: as §3
[8] = Metabolic stability in rat liver microsomes assessed as hepatic extraction ratio by LC/MS/MS analysis in presence of CYP; type: ADME, Microsome; how it was run: as §3
[9] = Metabolic stability in human liver microsomes assessed as hepatic extraction ratio by LC/MS/MS analysis in presence of CYP; type: ADME, Microsome; how it was run: as §3
[10] = Volume of distribution in Balb/c mouse at 5 mg/kg, iv; type: ADME, organism-based; parameters: dose 5 mg/kg, route intravenous; conditions: in vivo
How it was run: (§4)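 Male Balb/c mice (n = 3 per group). Compound as a 2.5 mg/mL solution in PEG300/D5W 3:1, filtered. Given by lateral tail vein at 5 mg/kg (2 mL/kg) or orally at 20 mg/kg (8 mL/kg). Six serial 50 μL retro-orbital blood samples to 24 h, heparinized plasma. Plasma extracted with acetonitrile:methanol 3:1 with internal standard, LC-MS/MS. Noncompartmental analysis; F = AUCpo×dose_iv/AUCiv×dose_po.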

[11] = Clearance in Balb/c mouse plasma at 5 mg/kg, iv; type: ADME, organism-based; parameters: dose 5 mg/kg, route intravenous; how it was run: as §4
[12] = Half life in Balb/c mouse at 5 mg/kg, iv; type: ADME, organism-based; parameters: dose 5 mg/kg, route intravenous; conditions: in vivo; how it was run: as §4
Mus musculus [13] = assay: AUC (0 to 24 hrs) in Balb/c mouse at 5 mg/kg, iv; type: ADME, organism-based, Plasma; parameters: time < 24 hr, dose 5 mg/kg, route intravenous; conditions: in vivo; how it was run: as §4
[14] = Cmax in Balb/c mouse at 20 mg/kg, po; type: ADME, organism-based; parameters: dose 20 mg/kg, route oral; conditions: in vivo; how it was run: as §4
[15] = Tmax in Balb/c mouse at 20 mg/kg, po; type: ADME, organism-based; parameters: dose 20 mg/kg, route oral; conditions: in vivo; how it was run: as §4
[16] = Half life in Balb/c mouse at 20 mg/kg, po; type: ADME, organism-based; parameters: dose 20 mg/kg, route oral; conditions: in vivo; how it was run: as §4
Mus musculus [17] = assay: AUC (0 to 24 hrs) in Balb/c mouse at 20 mg/kg, po; type: ADME, organism-based, Plasma; parameters: time < 24 hr, dose 20 mg/kg, route oral; conditions: in vivo; how it was run: as §4
Mus musculus [18] = assay: Oral bioavailability in Balb/c mouse at 20 mg/kg; type: ADME, organism-based; conditions: in vivo; how it was run: as §4
Plasmodium berghei [19] = assay: Antimalarial activity against Plasmodium berghei ANKA expressing GFP infected in NMRI mouse assessed as reduction of parasite level in blood at 30 mg/kg, po administered 24 hrs post infection measured after 72 hrs post infection by flow cytometry; type: functional; parameters: scale not given: the % may be the effect or the level left
How it was run: (§5)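 Female NMRI mice (20–22 g, n=3) are infected i.v. with 2×10^7 P. berghei GFP ANKA-infected erythrocytes. Oral compound in 75% PEG300/25% D5W is given at 10 mL/kg, once at 24 h or daily at 24/48/72 h post-infection. Parasitemia is read by flow cytometry at 72 h (single dose) or 96 h (triple dose). Activity is % reduction of mean parasitemia versus untreated controls.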

Plasmodium berghei [20] = assay: Antimalarial activity against Plasmodium berghei ANKA expressing GFP infected in NMRI mouse assessed as increase of mouse survival at 30 mg/kg, po administered 24 hrs post infection (reference value: 6 to 7 days); type: functional
Plasmodium berghei [21] = assay: Antimalarial activity against Plasmodium berghei ANKA expressing GFP infected in NMRI mouse assessed as increase of mouse survival at 100 mg/kg, po administered 24 hrs post infection (reference value: 6 to 7 days); type: functional
Plasmodium berghei [22] = assay: Antimalarial activity against Plasmodium berghei ANKA expressing GFP infected in NMRI mouse assessed as increase of mouse survival at 30 mg/kg, po administered 24 hrs post infection qd for 3 days (reference value: 6 to 7 days); type: functional
[23] = AUC (0 to 5 hrs) in Wistar rat at 10 mg/kg, po; type: ADME, organism-based; parameters: dose 10 mg/kg, route oral; conditions: plasma
[24] = Cmax in Wistar rat at 10 mg/kg, po; type: ADME, organism-based; parameters: dose 10 mg/kg, route oral; conditions: Wistar, in vivo
How it was run: (§6)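 Rat snapshot PK: two Wistar rats dosed orally at 10 mg/kg, formulated at 2.5 mg/mL in 75% PEG300/25% D5W. Blood (100 μL) taken at 0.5, 1, 3 and 5 h post dose. Plasma pooled by sampling time, then analysed by LC-MS/MS.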

Rattus norvegicus = assay: Dose normalized AUC (0 to 5 hrs) in Wistar rat at 10 mg/kg, po; type: ADME, organism-based; parameters: dose 10 mg/kg, route oral; conditions: in vivo; how it was run: as §6
Plasmodium berghei [25] = assay: Antimalarial activity against Plasmodium berghei ANKA expressing GFP infected in NMRI mouse assessed as reduction of parasite level in blood at 30 mg/kg, po administered 24 hrs post infection qd for 3 days measured after 96 hrs post infection by flow cytometry; type: functional; parameters: scale not given: the % may be the effect or the level left; how it was run: as §5
Plasmodium berghei [26] = assay: Antimalarial activity against Plasmodium berghei ANKA expressing GFP infected in NMRI mouse assessed as reduction of parasite level in blood at 100 mg/kg, po administered 24 hrs post infection measured after 72 hrs post infection by flow cytometry; type: functional; parameters: scale not given: the % may be the effect or the level left; how it was run: as §5

Row | Structure (SMILES) | EC50 (Plasmodium falciparum [1]) | EC50 (Plasmodium falciparum [2]) | permeability [3] | Papp A→B [4] | Papp B→A [5] | hepatic extraction ratio [6] | hepatic extraction ratio [7] | hepatic extraction ratio [8] | hepatic extraction ratio [9] | further results
1 | CC1(C)Cn2c(nc(-c3ccc(F)cc3)c2Nc2ccc(F)cc2)CN1C(=O)CN | 82 nM | 111 nM |  |  |  |  |  |  |  | 
2 | CC1(C)CN(C(=O)CN)Cc2nc(-c3ccc(F)cc3)c(Nc3ccc(F)cc3)n21 | 80 nM | 76 nM |  |  |  |  |  |  |  | 
3 | CC(C)(N)C(=O)N1CCn2c(nc(-c3ccc(F)cc3)c2Nc2ccc(F)cc2)C1(C)C | 10 nM | 9 nM | 99.5% | 1.2 ×10⁻⁶ cm/s | 0.97 ×10⁻⁶ cm/s |  |  |  |  | 
4 | CC(C)(N)C(=O)N1CCn2c(nc(-c3ccc(F)cc3)c2Nc2ccc(F)c(F)c2)C1(C)C | 13 nM | 7 nM |  |  |  |  |  |  |  | 
5 | Cc1ccc(Nc2c(-c3ccc(F)cc3)nc3n2CCNC3)cc1 | 161 nM | 178 nM | 99.5% | 8.2 ×10⁻⁶ cm/s | 2.36 ×10⁻⁶ cm/s | 0.8 | 0.87 | 0.96 | 0.79 | 
6 | Cc1ccc(Nc2c(-c3ccc(F)cc3)nc3n2CC(=O)NC3)cc1 | 1080 nM | 1170 nM | 80.9% | 15 ×10⁻⁶ cm/s | 14.4 ×10⁻⁶ cm/s | 0.7 | 0.66 | 0.95 | 0.44 | 
7 | Cc1ccc(Nc2c(-c3ccc(F)cc3)nc3n2CC(=O)NC3(C)C)cc1 | 138 nM | 136 nM |  |  |  | 0.72 | 0.72 |  |  | 
8 | Cc1ccc(Nc2c(-c3ccc(F)cc3)nc3n2CCNC3(C)C)cc1 | 13 nM | 13 nM | 99.9% | 15.6 ×10⁻⁶ cm/s | 6.96 ×10⁻⁶ cm/s | 0.77 | 0.87 | 0.93 | 0.88 | 
9 | CC1(C)NCCn2c1nc(-c1ccc(F)cc1)c2Nc1ccc(F)cc1 | 5 nM | 5 nM | 99.9% |  |  | 0.8 | 0.8 | 0.92 | 0.92 | Vd [10]: 1.2 L/kg; clearance [11]: 25.9 mL/min/kg; half-life [12]: 0.8 h; AUC (Mus musculus [13]): 9.09 µM·h; Cmax [14]: 6.4 µM; Tmax [15]: 1 h; half-life [16]: 2.95 h; AUC (Mus musculus [17]): 19.447 µM·h; F (Mus musculus [18]): 53%; Activity (Plasmodium berghei [19]): 90%; Survival (Plasmodium berghei [20]): 7 days; Survival (Plasmodium berghei [21]): 9.7 days; Survival (Plasmodium berghei [22]): 12 days; AUC(0-t) at 4 h [23]: 0.423 µM·h; Cmax [24]: 0.202 µM; AUC/dose (Rattus norvegicus): 0.9 min.ug/ml/(mg/kg)
10 | C[C@H]1[C@H](OC(=O)CCC(=O)O)O[C@@H]2O[C@@]3(C)CC[C@H]4[C@H](C)CC[C@@H]1[C@@]24OO3 [ARTESUNATE] |  |  |  |  |  |  |  |  |  | Activity (Plasmodium berghei [19]): 95.6%; Activity (Plasmodium berghei [25]): 99%; Survival (Plasmodium berghei [20]): 5.8 days; Survival (Plasmodium berghei [21]): 7 days; Survival (Plasmodium berghei [22]): 12.2 days
11 | CCN(CC)CCCC(C)Nc1ccnc2cc(Cl)ccc12 (stereo unspecified) [CHLOROQUINE] |  |  |  |  |  |  |  |  |  | Activity (Plasmodium berghei [19]): 99.5%; Activity (Plasmodium berghei [26]): 99.6%; Activity (Plasmodium berghei [25]): 99.8%; Survival (Plasmodium berghei [20]): 9 days; Survival (Plasmodium berghei [21]): 12.5 days; Survival (Plasmodium berghei [22]): 13.6 days
